From ChEMBL document CHEMBL5131524, “Design and Synthesis of Tranylcypromine-Derived LSD1 Inhibitors with Improved hERG and Microsomal Stability Profiles” (ACS Med Chem Lett, 2022)

Experiments:
[1] = biological target: hERG (KCNH2) (Homo sapiens, UniProt Q12809); test: Inhibition of human ERG expressed in human HEK293 cells at 10 uM for 2 mins by whole-cell patch-clamp system; format: toxicity, cell-based; details: HEK293 cells expressing human ERG
How it was run: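 hERG inhibition was measured by automated patch clamp in HEK293 cells expressing hERG. Values are the mean of three independent experiments.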

[2] = Metabolic stability in human liver microsomes assessed as compound remaining and measured after 60 mins in presence of beta-NADPH by liquid chromatography tandem mass spectrometry analysis; format: ADME, Microsome; details: read-out: Stability
How it was run: (§1)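 Percent of compound remaining after 60 min incubation with liver microsomes of each species (human, rat, mouse). Values are the mean of three independent experiments.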

[3] = Metabolic stability in rat liver microsomes assessed as compound remaining and measured after 60 mins in presence of beta-NADPH by liquid chromatography tandem mass spectrometry analysis; format: ADME, Microsome; details: read-out: Stability; how it was run: as §1
[4] = Metabolic stability in mouse liver microsomes assessed as compound remaining and measured after 60 mins in presence of beta-NADPH by liquid chromatography tandem mass spectrometry analysis; format: ADME, Microsome; details: read-out: Stability; how it was run: as §1
[5] = biological target: T1, Amine oxidase [flavin-containing] B (Homo sapiens, UniProt P27338); test: Inhibition of MAO-B (unknown origin) using tyramine as substrate and measured after 10 mins by peroxidase-coupled reaction method
T1 sequence (P27338 whole entry): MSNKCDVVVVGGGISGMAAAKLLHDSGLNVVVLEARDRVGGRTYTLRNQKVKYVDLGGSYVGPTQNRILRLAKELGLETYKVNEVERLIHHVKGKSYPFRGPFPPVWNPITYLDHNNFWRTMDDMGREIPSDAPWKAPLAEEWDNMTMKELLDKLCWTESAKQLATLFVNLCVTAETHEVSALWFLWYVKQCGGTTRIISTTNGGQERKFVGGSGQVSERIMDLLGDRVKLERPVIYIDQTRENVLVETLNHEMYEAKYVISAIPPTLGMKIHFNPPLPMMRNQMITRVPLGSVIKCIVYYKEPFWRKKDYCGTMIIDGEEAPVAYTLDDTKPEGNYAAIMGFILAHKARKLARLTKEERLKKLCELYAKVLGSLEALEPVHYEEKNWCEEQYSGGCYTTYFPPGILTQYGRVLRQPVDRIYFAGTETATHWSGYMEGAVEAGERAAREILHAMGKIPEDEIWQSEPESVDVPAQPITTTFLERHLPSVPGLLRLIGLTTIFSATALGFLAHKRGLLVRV

[6] = AUC (0-infinity) in ICR mouse at 10 mg/kg, ip; format: ADME, organism-based; set-up: time infinity, dose 10 mg/kg, route ip; details: in vivo
How it was run: (§2)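 Single intraperitoneal injection, 10 mg/5 mL per kilogram, to male ICR mice aged eight weeks (n = 3). Serum concentration–time profiles were measured, giving AUC0–∞ […], Cmax, Tmax and serum half-life.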

[7] = biological target: T2, Amine oxidase [flavin-containing] A (Homo sapiens, UniProt P21397); test: Inhibition of MAO-A (unknown origin) using tyramine as substrate and measured after 10 mins by peroxidase-coupled reaction method
T2 sequence (P21397 whole entry): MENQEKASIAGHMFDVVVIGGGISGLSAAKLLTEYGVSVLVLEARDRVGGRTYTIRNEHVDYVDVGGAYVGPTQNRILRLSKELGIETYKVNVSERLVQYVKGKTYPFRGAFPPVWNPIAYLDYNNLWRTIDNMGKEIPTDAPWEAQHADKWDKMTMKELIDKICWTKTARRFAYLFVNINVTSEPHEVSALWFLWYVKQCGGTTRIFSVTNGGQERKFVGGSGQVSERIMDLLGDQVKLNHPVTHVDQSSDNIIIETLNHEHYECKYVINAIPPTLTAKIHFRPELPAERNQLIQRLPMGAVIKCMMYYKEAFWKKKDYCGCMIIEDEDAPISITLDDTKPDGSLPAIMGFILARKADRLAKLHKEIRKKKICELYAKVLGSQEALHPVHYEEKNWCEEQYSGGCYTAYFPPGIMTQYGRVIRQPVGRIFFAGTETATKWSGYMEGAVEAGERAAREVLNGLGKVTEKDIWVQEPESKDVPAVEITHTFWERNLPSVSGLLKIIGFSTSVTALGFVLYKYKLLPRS

[8] = Cmax in ICR mouse serum at 10 mg/kg, ip; format: ADME, organism-based; set-up: dose 10 mg/kg, route ip; how it was run: as §2
[9] = Tmax in ICR mouse serum at 10 mg/kg, ip; format: ADME, organism-based; how it was run: as §2
[10] = Half life in ICR mouse serum at 10 mg/kg, ip; format: ADME, organism-based; how it was run: as §2

Chain of hERG (KCNH2) (Q12809 whole entry): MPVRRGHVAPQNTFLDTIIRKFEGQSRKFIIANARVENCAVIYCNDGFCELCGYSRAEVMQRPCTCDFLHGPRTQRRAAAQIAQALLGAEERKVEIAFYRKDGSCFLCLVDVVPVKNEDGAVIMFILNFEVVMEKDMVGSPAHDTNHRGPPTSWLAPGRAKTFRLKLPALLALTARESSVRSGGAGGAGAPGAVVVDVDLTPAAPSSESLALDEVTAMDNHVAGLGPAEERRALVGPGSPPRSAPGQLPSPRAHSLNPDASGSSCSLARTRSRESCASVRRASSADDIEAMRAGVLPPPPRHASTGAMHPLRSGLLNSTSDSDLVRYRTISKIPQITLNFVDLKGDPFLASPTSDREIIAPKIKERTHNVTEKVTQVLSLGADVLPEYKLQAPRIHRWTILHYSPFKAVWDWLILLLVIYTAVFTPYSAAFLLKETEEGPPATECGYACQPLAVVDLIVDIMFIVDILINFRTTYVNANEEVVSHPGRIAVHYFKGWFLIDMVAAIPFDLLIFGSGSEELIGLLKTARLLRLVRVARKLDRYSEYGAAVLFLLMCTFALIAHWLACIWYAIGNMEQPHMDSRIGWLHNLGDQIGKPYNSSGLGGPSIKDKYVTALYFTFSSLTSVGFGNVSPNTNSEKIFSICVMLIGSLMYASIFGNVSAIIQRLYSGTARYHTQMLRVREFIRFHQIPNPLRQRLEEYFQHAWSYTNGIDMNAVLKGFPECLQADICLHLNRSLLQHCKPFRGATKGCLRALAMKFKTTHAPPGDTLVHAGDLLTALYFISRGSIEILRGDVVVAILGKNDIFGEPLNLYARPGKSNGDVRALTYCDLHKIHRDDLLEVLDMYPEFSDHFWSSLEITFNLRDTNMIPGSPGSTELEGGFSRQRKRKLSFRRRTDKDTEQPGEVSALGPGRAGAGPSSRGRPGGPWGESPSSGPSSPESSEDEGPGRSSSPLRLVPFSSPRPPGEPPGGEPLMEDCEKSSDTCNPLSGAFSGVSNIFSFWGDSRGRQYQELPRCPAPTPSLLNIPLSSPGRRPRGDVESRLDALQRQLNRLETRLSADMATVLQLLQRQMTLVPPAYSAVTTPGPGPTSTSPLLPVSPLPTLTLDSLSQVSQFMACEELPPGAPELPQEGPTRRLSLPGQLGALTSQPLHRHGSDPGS

SMILES | remaining at 1 h [2] | remaining at 1 h [3] | remaining at 1 h [4] | inhibition at 2 min, 10 µM [1] | other results
COCCN1CCN(C(=O)CNC2CC2c2cc(F)cc(F)c2OCc2cccnc2F)CC1 (configuration not stated) | – | – | – | 21% | –
COCCN1CCN(C(=O)CNC2CC2c2cc(F)cc(F)c2OCc2ccnc(F)c2)CC1 (configuration not stated) | – | – | – | 46% | –
COCCN1CCN(C(=O)CNC2CC2c2cc(F)cc(F)c2OCc2cc[nH]n2)CC1 (configuration not stated) | – | – | – | 8% | –
COCCN1CCN(C(=O)CNC2CC2c2cc(F)cc(F)c2OCc2ccccc2)CC1 (configuration not stated) | – | – | – | 50% | –
COCCN1CCN(C(=O)CNC2CC2c2cc(F)cc(F)c2OCc2cnn(C)c2)CC1 (configuration not stated) | – | – | – | 14% | –
COCCN1CCN(C(=O)CNC2CC2c2cc(F)cc(F)c2OCCc2ccc(F)cc2)CC1 (configuration not stated) | – | – | – | > 100% | –
CN1CCN(C(=O)CNC2CC2c2cc(F)cc(F)c2OCc2ccccc2)CC1 (racemic) | – | – | – | 51% | AUC(0-inf) [6]: 0.98 µM·h; Cmax [8]: 960 nM; Tmax [9]: 15 min; half-life [10]: 57 min
COCCN1CCN(C(=O)CNC2CC2c2cc(F)cc(F)c2OCCc2ccccc2)CC1 (configuration not stated) | – | – | – | 76% | –

Continued, in another order:

remaining at 1 h [2] | remaining at 1 h [3] | remaining at 1 h [4] | SMILES | inhibition at 2 min, 10 µM [1] | other results
44% | 56% | 73% | O=C(CNC1CC1c1cc(F)cc(F)c1OCc1cccnc1F)N1CCC2(CCNC2)CC1 (configuration not stated) | 10% | –
38% | 62% | 62% | O=C(CN[C@H]1C[C@@H]1c1cc(F)cc(F)c1OCc1cccnc1F)N1CCC2(CCNC2)CC1 | – | Ki [5]: > 250 µM; AUC(0-inf) [6]: 5.09 µM·h; Ki [7]: > 250 µM; Cmax [8]: 3030 nM; Tmax [9]: 30 min; half-life [10]: 234 min
0% | 0% | 0% | O=C(CNC1CC1c1cc(F)cc(F)c1OCc1cccnc1F)N1CCC(N2CC3CCC(C2)O3)CC1 (configuration not stated) | 32% | –
0% | 24% | 25% | O=C(CNC1CC1c1cc(F)cc(F)c1OCc1cccnc1F)N1CCC(N2CC3CCC(C2)N3)CC1 (configuration not stated) | 23% | –
41% | 20% | 42% | O=C(CNC1CC1c1cc(F)cc(F)c1OCc1cccnc1F)N1CCC2(CCCN2)CC1 (configuration not stated) | 62% | –
45% | 55% | 73% | O=C(CN[C@@H]1C[C@H]1c1cc(F)cc(F)c1OCc1cccnc1F)N1CCC2(CCNC2)CC1 | – | Ki [5]: > 250 µM; Ki [7]: > 250 µM
